Screening data as filed in PubChem.
This is a sample that favours compounds with a hit; in the whole collection about 2.3% have one here.
TRPC4 potent: allosterically enhances the mouse TRPC4 cation channel | hit rate 0.42% among 310,000 | Q9QUQ5 | HEK293 TRPC4beta/mu-opioid, DAMGO EC20, Fluo-4 Ca2+ flux; hits give high values | B-score at 10 µM;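 active = B-score of calcium response area above 5 SD of library B-scores, with initial fluorescence ratio within 5 SD of library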;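 note: B-score of integrated fluorescence ratio over time as area under calcium response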
TRPC4 act: opens the mouse TRPC4 cation channel | HEK293 TRPC4beta/mu-opioid, Fluo4 calcium fluorescence; hits give high values | B-score at 10 µM | hit rate 0.49% among 310,000;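 active = B-score above 5 SD of library B-scores, and initial fluorescence ratio not above library mean plus 5 SD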;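 note: positive B-score marks a calcium rise read as TRPC4 activation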
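Assay system: HEK293 stable line with TRPC4beta plus mu-opioid receptor. Times: dye 45 min RT, read 110 s. Measured by: kinetic Fluo4 calcium fluorescence. Measure: B score of integrated ratio. Controls: assay buffer as low control, maximal DAMGO as high control.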
TRPC6 activator: mouse TRPC6 channel activation. Q61143. HEK293-TRPC6 membrane potential dye fluorescence; hits give high values. B-score at 10 µM. hit rate 0.13% among 310,000. AID 2550;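 active = B-score of the integrated fluorescence ratio above library mean plus 3 SD, and starting fluorescence ratio within library mean plus 5 SD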;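 note: higher score means more depolarization so channel activation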
TRPC4 inh: TRPC4 (mouse) channel inhibition; Q9QUQ5; HEK293 TRPC4beta/mu-opioid, DAMGO-evoked Fluo4 calcium flux; hits give low values; B-score at 10 µM; hit rate 0.39% among 300,000;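 active = B-score over 3 SD under the library average, no early fluorescence shift, positive overall ratio signal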
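Assay system: HEK293 cells with stable TRPC4beta plus mu-opioid receptor expression; Probe or stimulus: DAMGO in two steps, submaximal then maximal; Dosing: single-point compound dosing; Measured by: Fluo4 calcium-dye fluorescence, kinetic read; Read-out basis: B score from integrated Fluo4 fluorescence ratio.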
TRPC6 inh: mouse TRPC6 channel inhibition; HEK293-TRPC6, membrane potential dye, ACh-evoked depolarization; hits give low values; B-score at 10 µM; hit rate 1.1% among 310,000;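 active = B-score under library mean minus 3 SD, initial fluorescence not abnormally high, positive integrated signal ratio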;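 note: B-score derived from integrated fluorescence ratio over the kinetic read; more negative B-score means stronger inhibition of depolarization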
Starred values were filed as active, the others as inactive; i = inactive.

SMILES	TRPC4 potent	TRPC4 act	TRPC6 activator	TRPC4 inh	TRPC6 inh
CN1CCCN(C(=O)c2cc(-c3ccc(Cl)c(Cl)c3Cl)nc3ccccc23)CC1	i	52*	i	i	i
COc1ccc(/C=C(/NC(=O)c2ccco2)C(=O)N2CCCCCC2)cc1OC	i	i	i	i	i
S=C(Nc1cccc(Cl)c1)N(CCCN1CCCC1)Cc1cccn1Cc1ccc(Cl)cc1	i	i	i	i	i
O=C(C1CCN(S(=O)(=O)c2cccnc2)CC1)N1CCN(c2ccc(Cl)cc2)CC1	i	63*	i	-6*	i
C=CCN(CC=C)CCOc1ccccc1	12*	i	i	i	i
CC(C)(C)n1nnnc1C(c1ccncc1)N(Cc1ccccc1)Cc1ccco1 (stereo not given)	10*	i	i	i	i
O=C(COc1ccccc1)NC1CCCCC1	i	i	i	i	i
N#CC1=C(N)C(C#N)(C#N)C(c2cccnc2)C2CC(c3ccccc3)CC=C12 (stereo not given)	36*	i	i	i	i
CCC(O)(c1ccc(OC)cc1)C(CN1CCOCC1)c1ccccc1 (stereo not given)	i	i	i	-6*	i
O=C(CSc1nc2ccccc2c(=O)[nH]1)c1cccs1	i	i	i	i	i
CCc1cccc(CC)c1NC(=O)COC(=O)C1(C)CC1(Cl)Cl (stereo not given)	i	i	i	i	i
O=C(c1cccs1)c1no[n+]([O-])c1C(=O)c1cccs1	i	54*	i	i	i
COC(=O)c1sc(-c2ccc(C(C)(C)C)cc2)cc1NC(=O)CSCC(=O)O	i	i	i	-6*	i
Cc1ccc(S(=O)(=O)Nc2ncccn2)cc1	i	i	i	i	i
COc1ccccc1Oc1nc(C)c(C(C)=O)cc1C#N	12*	i	i	i	i
Cc1nn(C(=O)CNS(=O)(=O)c2ccccc2)c(C)c1Sc1ccc(Cl)cc1	i	i	i	-7*	i
C=CCOc1ccc(CN(C)Cc2nc3cc(C(F)(F)F)ccc3c(=O)[nH]2)cc1	15*	i	i	i	i
Oc1ccc(-c2cn3ccccc3n2)cc1O	i	i	i	i	i
Cc1ccc(NC(=O)C(C)OC(=O)Cc2c[nH]c3ccccc23)cc1 (stereo not given)	i	i	i	-6*	i
O=[N+]([O-])c1ccc(C23CC4CC(CC(O)(C4)C2)C3)cc1	i	i	i	-6*	i
O=C1CCNCCN1[C@H](CO)c1ccccc1	i	i	i	i	i
NS(=O)(=O)c1ccc(NC(=O)COC(=O)CNC(=O)C23CC4CC(CC(C4)C2)C3)cc1	i	i	i	i	i
CN(C)S(=O)(=O)N1CCC(n2nccc2NC(=O)CCCc2ccccc2)CC1	i	i	i	i	i
O=C(c1ccc(COCC(F)(F)F)o1)N1CCCC1	i	i	i	i	i
O=C(CCNC(=O)c1ccc(Br)cc1)Nc1ccccc1N1CCCCC1	i	i	i	-6*	i
SMILES	TRPC4 potent	TRPC4 act	TRPC6 activator	TRPC4 inh	TRPC6 inh
CCc1nnc(NC(=O)CSc2nnc(C3CC3)n2C)s1	i	i	i	i	i
CCN1CC(CN(C)Cc2cn(-c3cccc(C)c3)nc2-c2cccc(F)c2)CC1=O (stereo not given)	i	73*	i	i	i
CN1CCN(c2ncnc3c2[nH]c2ccc(F)cc23)CC1	i	i	i	i	i
CC(=O)[C@@H]1[C@@H]2C(=O)N(c3ccc(F)c(Cl)c3)C(=O)[C@@H]2C2c3ccccc3C=CN21 (stereo not given in full)	i	i	i	-7*	i
CC(C)(CO)NCC(O)COc1ccc2c(c1)CCC2 (stereo not given)	i	i	i	i	i
COc1cccc2[nH]c3c(N4CCN(Cc5ccc6c(c5)OCO6)CC4)ncnc3c12	i	i	i	i	-6.7*
CCOC(=O)N1CCC(NC(=O)c2ccc(CS(=O)c3cccc(Cl)c3)o2)CC1 (stereo not given)	i	i	i	i	i
CCCCN(CC)CCCNC(=S)Nc1ccc2nc(N3CCN(CC)CC3)cc(C)c2c1	i	71*	i	i	i
